NOD2 RIPK2 PPI: NOD2-RIPK2 protein interaction inhibition. hit rate 0.38% among 360,000. CHO BLA complementation NOD2-RIPK2, CCF4 ratio. AID 624267. inhibition, % at 4.98 µM; in the data active means inhibition above about 21%
MC4R barr agon: activates human MC4R beta-arrestin recruitment; P32245; U2OS MC4R beta-arrestin complementation, luminescence; percent of melanotan II response, DMSO zero; activation, % at 8.9 µM; hit rate 0.98% among 360,000;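 active means activation above a per-plate cutoff, the mean activation of sample wells on that plate plus 3 SD, cut at about 8% in these data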
Target sequence (P32245 whole entry, looked up): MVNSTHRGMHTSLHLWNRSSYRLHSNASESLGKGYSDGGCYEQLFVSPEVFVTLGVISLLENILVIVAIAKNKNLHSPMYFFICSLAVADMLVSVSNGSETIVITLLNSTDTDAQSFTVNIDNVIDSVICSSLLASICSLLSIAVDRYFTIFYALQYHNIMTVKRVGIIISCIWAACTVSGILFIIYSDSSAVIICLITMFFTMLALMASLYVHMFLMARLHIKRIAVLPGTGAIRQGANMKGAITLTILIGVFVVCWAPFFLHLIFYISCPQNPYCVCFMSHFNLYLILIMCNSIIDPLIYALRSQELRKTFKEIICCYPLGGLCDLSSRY
TLR4 MyD88 comp: inhibitors of human TLR4-MyD88 binding. O00206+Q99836. hit rate 0.18% among 200,000. HeLa CL3-4 TLR4/MyD88 BLA complementation, FRET ratio. inhibition, % at 8.4 µM; in the data active means inhibition above about 25%
TLR9-MyD88 inh: blocks human TLR9 binding to MyD88; CHO BLA complementation TLR9-MyD88, CCF4 FRET ratio; Q9NR96+Q99836; AID 504734; inhibition, % at 4.98 µM; hit rate 0.21% among 340,000;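 active means inhibition above the mean over all tested compounds plus 3 SD, cut at about 21% in these data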
MC4R antagonist: blocks human MC4R cAMP signaling | P32245 | MC4R-expressing cells, MTII-stimulated cAMP, LANCE TR-FRET | inhibition, % at 6.5 µM | hit rate 0.48% among 360,000 | AID 540295;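 active means inhibition above its plate's cutoff, the mean of tested wells on that plate plus 3 SD, cut at about 29% in these data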
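Assay system: U2OS cells stably expressing human melanocortin 4 receptor (MC4R) / Dosing: 6.5 µM / Timing: compound 30 min, challenge 1 h, detection 1 h / Measured by: Eu-cAMP/anti-cAMP TR-FRET, emission 671 nm / Replicates: singlicate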
MC4R barr ag: human MC4R beta-arrestin agonism confirmation. shares compounds with MC4R barr agon. U2OS MC4R beta-arrestin recruitment, luminescence; scaled DMSO 0%, Melanotan II 100%. activation, % at 8.9 µM. hit rate 31% among 2,400. AID 602192;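 active means mean activation across replicates above the hit cutoff set in the earlier primary screen, cut at about 8% in these data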
MOR DOR agonist: activates mu-delta opioid heterodimer, MC4R agonist counter-screen; shares compounds with MC4R barr agon; U2OS PathHunter beta-arrestin, beta-gal luminescence; percent of deltorphin B response, DMSO zero; activation, % at 9.2 µM; hit rate 5.8% among 2,400; AID 602194;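 active means mean activation across replicates exceeds the hit threshold derived in the earlier primary screen, cut at about 18% in these data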
Each line names hits and unclear results; the compound was inactive in the other large screens (follow-up assays come after a bar, where shown). Shown are actives, neighbours in structure and some others; about 1.8% of the full set was active somewhere.

Cc1ccc(C(=O)c2ccccc2C(=O)OCC(=O)NCCc2ccc(Cl)cc2Cl)cc1	none
O=C(NCc1ccc2c(c1)OCO2)c1cc(-c2cc(Cl)ccc2O)n[nH]1	MC4R barr agon 11 (no result: TLR4 MyD88 comp) | MC4R barr ag inactive | MOR DOR agonist inactive
O=C(CCCCn1c(=O)c2ccccc2n(Cc2ccc(F)cc2Cl)c1=O)NCc1ccco1	MC4R barr agon 11 | MC4R barr ag inactive | MOR DOR agonist inactive
CC(=O)Nc1ccc(S(=O)(=O)Nc2cc(C)c(-n3nc4ccccc4n3)cc2O)cc1	MC4R barr agon 11 | MC4R barr ag inactive | MOR DOR agonist inactive
CCCCC(c1nc2ccccc2[nH]1)n1c(=O)c(-c2ccccc2)nc2cc(C)c(C)cc21 (centres undefined)	none (no result: MC4R barr agon, TLR4 MyD88 comp, TLR9-MyD88 inh, MC4R antagonist)
NC(Cc1ccc(C(F)(F)F)cc1)c1csc(NC(=O)NCCc2ccccc2)n1 (centres undefined)	MC4R barr agon 14 (no result: TLR4 MyD88 comp, TLR9-MyD88 inh) | MC4R barr ag 22 | MOR DOR agonist 18
Cc1cccc(OCCCC(=O)Nc2ccc(S(=O)(=O)Nc3nccs3)cc2)c1C	none (no result: TLR4 MyD88 comp)
Cc1ccccc1N(C(=O)c1snc(C(N)=O)c1N)C(C(=O)NCc1ccccc1)c1ccc(O)cc1 (centres undefined)	none (no result: TLR4 MyD88 comp)
OCCCN=c1cc(-c2ccccc2)oc2ccc(Cl)cc12	none
COc1cccc2cc(-c3nnc(SCC(=O)Nc4cc(C(F)(F)F)ccc4Cl)n3N)oc12	MC4R barr agon 21 | MC4R barr ag inactive | MOR DOR agonist inactive
COc1ccccc1NC(=O)Nc1nc(C(N)Cc2ccc(C(F)(F)F)cc2)cs1 (centres undefined)	MC4R barr agon 21 (no result: TLR4 MyD88 comp, TLR9-MyD88 inh) | MC4R barr ag 11 | MOR DOR agonist inactive
O=C(CN1CCN(c2ccc(O)cc2)CC1)Nc1cc([N+](=O)[O-])ccc1Cl	none
CCC(C)Sc1ccc(-c2nc3cc(C)ccn3c2NC2CCCCC2)cc1 (centres undefined)	none (no result: TLR4 MyD88 comp)
COc1ccc(-c2cc(NC=O)c3ncc(-c4cccc(C(C)=O)c4)n3c2)cc1	MC4R barr agon 13 (no result: TLR4 MyD88 comp, TLR9-MyD88 inh) | MC4R barr ag 13 | MOR DOR agonist inactive
NC(=O)COc1ccc2oc(=O)cc(-c3cc4ccccc4o3)c2c1	none (no result: TLR4 MyD88 comp)
COc1ccc(N=c2oc3c(OC)cccc3cc2C(=O)NCc2ccco2)c(OC)c1	MC4R barr agon 31.6 | MC4R barr ag 12.8 | MOR DOR agonist 24.6
CCCNc1c(NS(=O)(=O)c2ccc3c(c2)CCCC3)c(=O)oc2ccccc12	MC4R barr agon 14 (no result: TLR4 MyD88 comp) | MC4R barr ag inactive | MOR DOR agonist inactive
Cc1ccc(OCC(=O)Nc2cccc(-c3nnc(-c4ccccc4)o3)c2)c(C)c1	MC4R barr agon 35.0 | MC4R barr ag inactive | MOR DOR agonist inactive
Cc1noc(C)c1COc1cccc(C(=O)OCC(=O)NC(=O)c2ccc(OC(F)F)cc2)c1	MC4R barr agon 24.8 | MC4R barr ag inactive | MOR DOR agonist inactive
COc1ccc(C(=O)Nc2ccccc2C(=O)Nc2cccnc2)cc1	none (no result: TLR4 MyD88 comp)
CCN1C(=O)/C(=C2/Sc3ccc(OC)cc3N2C)SC1=Nc1cccc(O)c1	MC4R barr agon 14 | MC4R barr ag 17 | MOR DOR agonist inactive
CC(C)CNC(=S)N(CCCO)Cc1cc2cc3c(cc2[nH]c1=O)OCO3	none (no result: TLR4 MyD88 comp)
O=C(Nc1nnc(C2CC2)s1)c1ccc(Cl)c(S(=O)(=O)N2CCc3ccccc3C2)c1	MC4R barr agon 11 | MC4R barr ag inactive | MOR DOR agonist inactive
CC(=O)c1nn(-c2ccc(Cl)cc2)cc1C(=O)c1ccc(C)cc1	MC4R barr agon 21 (no result: TLR4 MyD88 comp, TLR9-MyD88 inh) | MC4R barr ag 13 | MOR DOR agonist inactive
Cc1nc([N+](=O)[O-])cn1CC(=O)c1ccc(F)cc1	none (no result: TLR4 MyD88 comp)
COc1ccc(OCC(=O)N/N=C/C(C)=C/c2ccco2)c(Br)c1	MC4R barr agon 19 (no result: TLR4 MyD88 comp) | MC4R barr ag inactive | MOR DOR agonist inactive
CC(C)Cc1ccc(C(C)C(=O)Nc2ccccc2O)cc1 (centres undefined)	none (no result: TLR4 MyD88 comp)
O=c1cc(O)nc(SCc2ccccc2)n1-c1ccccc1	none
Cc1cc(NC(=O)Cn2nc([N+](=O)[O-])c(Br)c2C)no1	none
Cc1cc(C)c2sc(N(CCCN(C)C)C(=O)COc3ccc(Cl)cc3)nc2c1	MC4R barr agon 11 | MC4R barr ag 25 | MOR DOR agonist inactive
CCc1nnc(NC(=O)c2ccc(Cl)c(S(=O)(=O)N3CCc4ccccc43)c2)s1	none
COC1=CC(=O)OC(c2ccco2)C1 (centres undefined)	none (no result: TLR4 MyD88 comp)
COc1ccc(CNCCC(c2ccc(OC(C)C)cc2)C(C)C)cc1OC (centres undefined)	none
Cc1ccc(C(=O)Nc2nc(C(N)Cc3ccc(C(F)(F)F)cc3)cs2)cc1 (centres undefined)	MC4R barr agon 11 (no result: TLR4 MyD88 comp, TLR9-MyD88 inh) | MC4R barr ag 24 | MOR DOR agonist inactive
CCOC(=O)c1c(C)[nH]sc1=S	none
COc1cccc(-c2cnc3c(NC=O)cc(-c4cccc(NC(C)=O)c4)cn23)c1	MC4R barr agon 12 (no result: TLR4 MyD88 comp, TLR9-MyD88 inh) | MC4R barr ag 12 | MOR DOR agonist inactive
COc1ccc(CC(N)c2csc(NC(=O)Nc3ccccc3Oc3ccccc3)n2)cc1 (centres undefined)	MC4R barr agon 12 (no result: TLR4 MyD88 comp, TLR9-MyD88 inh) | MC4R barr ag inactive | MOR DOR agonist 21
CSc1ccc(/C=N\NC(=O)CNc2ccc(C)cc2)cc1	none
COc1ccccc1C(=O)Nc1ccc(OCC(=O)N2CCCCC2C)cc1 (centres undefined)	none (no result: TLR4 MyD88 comp)
CC(=O)c1nn(-c2ccc(Br)cc2)cc1C(=O)c1ccccc1	MC4R barr agon 29 | MC4R barr ag inactive | MOR DOR agonist 19
Clc1ccc(CNCc2cccs2)c(Cl)c1	MC4R barr agon 11 | MC4R barr ag inactive | MOR DOR agonist inactive
O=c1[nH]c(Sc2ccc([N+](=O)[O-])cc2[N+](=O)[O-])nc2ccccc12	none (no result: TLR4 MyD88 comp)
O=C(CS(=O)(=O)c1cn(CC(=O)N2CCCC2)c2ccccc12)Nc1ccccc1F	none (no result: TLR4 MyD88 comp)
Cc1cccc(S(=O)(=O)NC(=O)C2(C)CCN2C(=O)Cc2ccccc2)c1 (centres undefined)	none (no result: TLR4 MyD88 comp, TLR9-MyD88 inh)
COc1ccc(NC(=O)c2ccccc2NC(=O)c2ccccc2)cc1	MC4R barr agon 9.6 (no result: TLR4 MyD88 comp) | MC4R barr ag inactive | MOR DOR agonist inactive
